Test [1] can be described thus: Displacement of [3H]ditolylguanidine from sigma 2 receptor in rat liver membrane after 1.5 hrs by scintillation counting in presence of sigma 1 blocker (+)-pentazocine. The class given is cell membranes. In outline: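 Rat liver membranes (~50 μg total protein per reaction) in 50 mM Tris-HCl pH 8.0 with 10 nM [³H]-DTG plus 100 nM cold (+)-pentazocine to mask σ1 sites. […] Filtration on PEI-pretreated GF/B, scintillation counting, one-site competition fit, Ki via Cheng-Prusoff.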
On the technique in general: In a radioligand displacement assay an active substance lowers the binding of a labelled ligand.

For test [2], the target named is Sigma non-opioid intracellular receptor 1 (Rattus norvegicus, UniProt Q9R0C9). Briefly: Displacement of (+)-[3H]pentazocine from sigma 1 receptor in rat liver membrane after 1.5 hrs by scintillation counting. In kind it is cell membranes. Summed up:
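Rat liver membranes (~50 μg total protein per reaction) incubated with 10 nM [³H]-(+)-pentazocine and serial dilutions of compound (stocks in DMSO) for 1.5 h at 32°C. […] Filtered through polyethyleneimine-pretreated GF/B filters, bound radioactivity counted by liquid scintillation. One-site competition fit, Ki by Cheng-Prusoff.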

Test [3] is filed under the species Rattus norvegicus. Briefly: Selectivity ratio of Ki for rat sigma 1 receptor to Ki for rat sigma 2 receptor. In outline:
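Ratio of Ki values from rat liver membrane competition binding: σ1 with 10 nM [³H]-(+)-pentazocine, σ2 with 10 nM [³H]-DTG plus 100 nM (+)-pentazocine; 1.5 h at 32°C, filtration and scintillation counting, Ki by Cheng-Prusoff.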

The test system of test [4] is RT-4. Nature of the test: Displacement of [125I]IAF from sigma 2 receptor in human RT4 cells at 10 uM after 30 mins preincubation by photoaffinity labeling experiment. In kind it is cell-based. Summed up:
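Fresh membranes from sonicated RT4 human bladder papilloma cells (200 μg protein per reaction) preincubated with compound in 50 mM Tris pH 7.4, 30 min, 32°C. Then 1 nM [¹²⁵I]-IAF (final 1% ethyl acetate) added for 30 min at 32°C, photoactivated 6 sec with mercury lamp, quenched in SDS/β-mercaptoethanol sample buffer; labeled receptor bands examined.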

Structures are written as SMILES. Calls of active or inactive are those of the source. The rule behind the calls is not given here.

Experimental findings from ChEMBL document CHEMBL1926655, “Electron-donating para-methoxy converts a benzamide-isoquinoline derivative into a highly Sigma-2 receptor selective ligand” (Bioorg Med Chem, 2011) are described below.

Chain of Sigma non-opioid intracellular receptor 1 (Q9R0C9 whole entry): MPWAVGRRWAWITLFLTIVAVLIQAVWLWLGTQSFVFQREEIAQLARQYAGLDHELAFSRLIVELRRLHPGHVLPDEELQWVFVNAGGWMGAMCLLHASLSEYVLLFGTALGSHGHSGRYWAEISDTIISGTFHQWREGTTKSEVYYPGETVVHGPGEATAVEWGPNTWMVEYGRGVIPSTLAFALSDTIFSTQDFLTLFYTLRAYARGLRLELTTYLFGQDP

The term Ki denotes the dissociation constant of the complex between target and ligand, obtained from inhibition or displacement. `COc1cc2c(cc1OC)CN(CCCCNC(=O)c1cccc(OC)c1O)CC2`: the inhibitory constant (Ki) was determined as 1.4 µM in test [1] and 67.8 µM in test [2]. For the same molecule, the Ratio Ki in test [3] was determined as 48.4.

For `COc1c(I)ccc(C(=O)NCCCCN2CCc3ccc([N+](=O)[O-])cc3C2)c1O`, the inhibition constant Ki in test [1] stood at 0.867 µM; in test [2] it was 74.7 µM. For the same molecule, in test [3], the Ratio Ki was found to be 86.2.

Consider `COc1cc2c(cc1OC)CN(CCCCNC(=O)c1cccc([N+](=O)[O-])c1)CC2`, for which the results for the Ki in test [1] and in test [2] were greater than 10000 µM and 1210 µM, respectively.

For the molecule `COc1cccc(C(=O)NCCCCN2CCc3ccc([N+](=O)[O-])cc3C2)c1OC`, the Ki turned out to be 12.9 µM in test [1] and 7.87 µM in test [2]. Also, the Ratio Ki in test [3] came out at 0.61. In test [4], the result was inactive.

Turning to `COc1ccc(C(=O)NCCCCN2CCc3ccc([N+](=O)[O-])cc3C2)c(OC)c1OC`, the Ki was 0.0268 µM in test [1] and 10.3 µM in test [2]. For the same molecule, in test [3], the Ratio Ki was determined as 385.

Take `COc1cc2c(cc1OC)CN(CCCCNC(=O)c1ccc([N+](=O)[O-])cc1)CC2`: the values for the Ki in test [1] and in test [2] were 152 µM and 14.7 µM, respectively. The Ratio Ki in test [3] was determined as 0.096.

For `COc1cc2c(cc1OC)CN(CCCCNC(=O)c1ccccc1)CC2`, the Ki in test [1] was 5.29 µM; in test [2], greater than 10000 µM.

Consider `COc1cccc(C(=O)NCCCCN2CCc3ccc([N+](=O)[O-])cc3C2)c1O`, for which the Ki in test [1] was 4 µM; in test [2], 11.2 µM. The Ratio Ki in test [3] was found to be 2.8.

For `O=C(CCCN1CCC(O)(c2ccc(Cl)cc2)CC1)c1ccc(F)cc1`, in test [4], the result was Active.

As for `O=C1c2ccccc2C(=O)N1CCCCN1CCc2ccc([N+](=O)[O-])cc2C1`, the Ki in test [1] is 0.0213 µM; in test [2] it was 0.0875 µM. For the same molecule, the Ratio Ki in test [3] was found to be 4.12. In addition, the outcome in test [4] was Active.
